In ChEMBL document CHEMBL1131432, “Side chain methyl substitution in the delta-opioid receptor antagonist TIPP has an important effect on the activity profile” (J Med Chem, 1998):

How the values were obtained:
[1] = species on record: Cavia porcellus; experiment: In vitro agonist activity in electrically stimulated guinea pig ileum.; assay type: functional
How it was run: (§1)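 Isolated guinea pig ileum or mouse vas deferens, electrically stimulated; the read-out is inhibition of contractions. A [Leu5]enkephalin log dose–response curve was run on each preparation and test IC50 values were normalised to it. Antagonist Ke was taken from the IC50 ratio with and without a fixed antagonist concentration; in MVD the δ-antagonism was measured against DPDPE.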

[2] = species on record: Mus musculus; experiment: Inhibition of electrically evoked contractions of MVD. In MVD assay, the opioid effect was primarily mediated by delta-receptor; assay type: functional; how it was run: as §1
[3] = biological target: Kappa-type opioid receptor (Cavia porcellus, UniProt P41144); experiment: Binding affinity towards Opioid receptor kappa 1 on guinea pig cerebellum membranes by [3H]U-69593 displacement.; assay type: tissue-based, Membrane
[4] = biological target: Mu-type opioid receptor (Rattus norvegicus, UniProt P33535); experiment: Binding affinity towards Opioid receptor mu 1 on rat forebrain membranes by [3H]sufentanil displacement.; design: species or system Membrane
[5] = species on record: Mus musculus; experiment: Inhibition of electrically evoked contractions of MVD. In MVD assay, the opioid effect are primarily mediated by delta-receptors.; assay type: functional
How it was run: (§2)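 Mouse vas deferens preparations, electrically stimulated, with inhibition of evoked contractions as the read-out. Each preparation got a [Leu5]enkephalin log dose-response curve as standard, and test IC50 values were normalized against it. Antagonism was tested against the agonist DPDPE. Ke came from the ratio of agonist IC50 with and without a fixed antagonist concentration.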

[6] = species on record: Mus musculus; experiment: (§3) Inhibition of electrically evoked contractions of MVD in MVD assay, the opioid effect was primarily mediated by delta-receptor; assay type: functional; how it was run: as §1
[7] = species on record: Mus musculus; experiment: as §3; assay type: functional; remark: listed apart in the source
[8] = species on record: Cavia porcellus; experiment: In vitro opioid activity tested in bioassay based on inhibition of electrically evoked contractions of the GPI.; assay type: functional; how it was run: as §1
[9] = species on record: Mus musculus; experiment: Inhibition of electrically evoked contractions of MVD. In MVD assay, the opioid effect is primarily mediated by delta-receptor; assay type: functional; how it was run: as §2
[10] = species on record: Mus musculus; experiment: as §3; assay type: functional, organism-based; how it was run: as §1

Sequence of Kappa-type opioid receptor (P41144 whole entry): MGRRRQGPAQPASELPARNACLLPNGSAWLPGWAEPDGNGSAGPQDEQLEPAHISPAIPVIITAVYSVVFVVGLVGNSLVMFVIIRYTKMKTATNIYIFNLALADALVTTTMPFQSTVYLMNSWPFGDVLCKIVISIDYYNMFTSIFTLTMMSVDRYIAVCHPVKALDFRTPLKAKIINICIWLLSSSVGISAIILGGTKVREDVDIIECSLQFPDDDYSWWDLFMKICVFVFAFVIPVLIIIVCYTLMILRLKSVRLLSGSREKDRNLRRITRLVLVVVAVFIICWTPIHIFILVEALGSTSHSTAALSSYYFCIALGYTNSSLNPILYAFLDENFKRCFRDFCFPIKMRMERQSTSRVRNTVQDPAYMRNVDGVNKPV
Sequence of Mu-type opioid receptor (P33535 whole entry): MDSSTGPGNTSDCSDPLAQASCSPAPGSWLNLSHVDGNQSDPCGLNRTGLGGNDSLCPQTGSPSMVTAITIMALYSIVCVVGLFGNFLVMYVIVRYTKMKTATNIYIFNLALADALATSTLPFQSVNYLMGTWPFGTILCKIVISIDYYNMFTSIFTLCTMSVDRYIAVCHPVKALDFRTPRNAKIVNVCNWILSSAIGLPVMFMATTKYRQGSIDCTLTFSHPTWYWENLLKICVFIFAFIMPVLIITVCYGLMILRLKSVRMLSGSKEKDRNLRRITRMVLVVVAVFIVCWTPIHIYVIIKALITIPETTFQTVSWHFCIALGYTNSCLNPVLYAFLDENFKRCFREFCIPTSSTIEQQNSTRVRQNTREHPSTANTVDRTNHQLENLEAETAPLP

Row | Compound | IC50 [1] [nM] | Ke [2] [nM] | Ki [3] [nM] | Ki [4] [nM] | Ke [5] [nM] | Ke [6] [nM] | IC25 [7] [nM] | IC35 [8] [nM] | Ke [9] [nM] | IC50 [10] [nM]
1 | N[C@@H](Cc1ccc(O)cc1)C(=O)N1Cc2ccccc2C[C@H]1C(=O)N[C@@H](Cc1ccccc1)C(=O)N[C@@H](Cc1ccccc1)C(=O)O | > 10000 | 4.8 | > 10000 | > 10000 |  |  |  |  |  | 
2 | NC(=O)[C@H](Cc1ccccc1)NC(=O)[C@@H](Cc1ccccc1)NC(=O)[C@@H]1Cc2ccccc2CN1C(=O)[C@@H](N)Cc1ccc(O)cc1 | > 10000 | 125 |  | 658 |  |  |  |  |  | 
3 | C[C@@H](c1ccc(O)cc1)[C@H](N)C(=O)N1Cc2ccccc2C[C@H]1C(=O)N[C@@H](Cc1ccccc1)C(=O)N[C@@H](Cc1ccccc1)C(N)=O | > 10000 |  | > 10000 | 352 | 102 |  |  |  |  | 
4 | C[C@H](c1ccc(O)cc1)[C@@H](N)C(=O)N1Cc2ccccc2C[C@H]1C(=O)N[C@@H](Cc1ccccc1)C(=O)N[C@@H](Cc1ccccc1)C(N)=O | > 10000 |  | 1180 | 1600 |  | 1020 |  |  |  | 
5 | C[C@@H](c1ccccc1)[C@H](NC(=O)[C@H](Cc1ccccc1)NC(=O)[C@@H]1Cc2ccccc2CN1C(=O)[C@@H](N)Cc1ccc(O)cc1)C(N)=O | 636 | 5.36 | 1280 | 47 |  |  |  |  |  | 
6 | C[C@@H](c1ccccc1)[C@H](NC(=O)[C@@H]1Cc2ccccc2CN1C(=O)[C@@H](N)Cc1ccc(O)cc1)C(=O)N[C@@H](Cc1ccccc1)C(N)=O | 5520 | 18.2 | 3400 | 973 |  |  |  |  |  | 
7 | C[C@H](c1ccccc1)[C@@H](NC(=O)[C@@H]1Cc2ccccc2CN1C(=O)[C@@H](N)Cc1ccc(O)cc1)C(=O)N[C@@H](Cc1ccccc1)C(=O)O | > 10000 | 0.192 | > 10000 | > 10000 |  |  |  |  |  | 
8 | C[C@H](c1ccccc1)[C@H](NC(=O)[C@@H]1Cc2ccccc2CN1C(=O)[C@@H](N)Cc1ccc(O)cc1)C(=O)N[C@@H](Cc1ccccc1)C(N)=O | 5080 |  | 4320 | 149 |  | 7.24 |  |  |  | 
9 | C[C@H](c1ccc(O)cc1)[C@H](N)C(=O)N1Cc2ccccc2C[C@H]1C(=O)N[C@@H](Cc1ccccc1)C(=O)N[C@@H](Cc1ccccc1)C(N)=O | 1210 |  | > 10000 | 284 |  |  | 1030 |  |  | 
10 | C[C@@H](c1ccccc1)[C@@H](NC(=O)[C@H](Cc1ccccc1)NC(=O)[C@@H]1Cc2ccccc2CN1C(=O)[C@@H](N)Cc1ccc(O)cc1)C(N)=O | 4510 |  | 2840 | > 10000 |  | 27.7 |  |  |  | 
11 | C[C@H](c1ccccc1)[C@@H](NC(=O)[C@H](Cc1ccccc1)NC(=O)[C@@H]1Cc2ccccc2CN1C(=O)[C@@H](N)Cc1ccc(O)cc1)C(N)=O |  |  | 766 | 498 |  | 20.5 |  | 1710 |  | 
12 | NC(=O)[C@H](Cc1ccccc1)NC(=O)[C@H](Cc1ccccc1)NC(=O)[C@@H]1Cc2ccccc2CN1C(=O)[C@@H](N)Cc1ccc(O)cc1 |  |  | 838 | 178 |  |  |  |  | 18 | 
13 | N[C@@H](Cc1ccc(O)cc1)C(=O)N1Cc2ccccc2C[C@H]1C(=O)NC(Cc1ccccc1)C(=O)N[C@@H](Cc1ccccc1)C(=O)O (single isomer, unassigned) |  |  |  | 4000 |  |  |  |  |  | 
14 | C[C@@H](c1ccccc1)C(NC(=O)[C@@H]1Cc2ccccc2CN1C(=O)[C@@H](N)Cc1ccc(O)cc1)C(=O)N[C@@H](Cc1ccccc1)C(N)=O (single isomer, unassigned) | 127 |  | 1190 | 84 |  |  |  |  |  | 
15 | C[C@H](c1ccccc1)C(NC(=O)[C@@H]1Cc2ccccc2CN1C(=O)[C@@H](N)Cc1ccc(O)cc1)C(=O)N[C@@H](Cc1ccccc1)C(N)=O (single isomer, unassigned) | > 10000 |  | 442 | > 10000 |  | 54.4 |  |  |  | 
16 | C[C@@H](c1ccc(O)cc1)C(N)C(=O)N1Cc2ccccc2C[C@H]1C(=O)N[C@@H](Cc1ccccc1)C(=O)N[C@@H](Cc1ccccc1)C(N)=O (single isomer, unassigned) | > 10000 |  | 2510 | > 10000 |  | 317 |  |  |  | 
17 | C[C@H](c1ccccc1)C(NC(=O)[C@H](Cc1ccccc1)NC(=O)[C@@H]1Cc2ccccc2CN1C(=O)[C@@H](N)Cc1ccc(O)cc1)C(N)=O (single isomer, unassigned) | 2740 |  | 253 | 2020 |  | 5.37 |  |  |  | 
18 | C[C@H]1c2ccccc2CN(C(=O)C(N)Cc2ccc(O)cc2)[C@H]1C(=O)N[C@@H](Cc1ccccc1)C(=O)N[C@@H](Cc1ccccc1)C(=O)O (single isomer, unassigned) | > 10000 | 1.61 | > 10000 | > 10000 |  |  |  |  |  | 
19 | CC1c2ccccc2CN(C(=O)C(N)Cc2ccc(O)cc2)[C@@H]1C(=O)N[C@@H](Cc1ccccc1)C(=O)N[C@@H](Cc1ccccc1)C(=O)O (single isomer, unassigned) | > 10000 | 2.09 | > 10000 | > 10000 |  |  |  |  |  | 
20 | NC(=O)[C@H](Cc1ccccc1)NC(=O)[C@H](Cc1ccccc1)NC(=O)C1Cc2ccccc2CN1C(=O)[C@@H](N)Cc1ccc(O)cc1 (single isomer, unassigned) | 37.1 |  |  | 7.3 |  |  |  |  |  | 454
21 | C[C@@H]1c2ccccc2CN(C(=O)[C@@H](N)Cc2ccc(O)cc2)C1C(=O)N[C@@H](Cc1ccccc1)C(=O)N[C@@H](Cc1ccccc1)C(=O)O (single isomer, unassigned; 15) | > 10000 |  | > 10000 | > 10000 |  | 1560 |  |  |  | 
22 | C[C@@H]1c2ccccc2CN(C(=O)[C@@H](N)Cc2ccc(O)cc2)C1C(=O)N[C@@H](Cc1ccccc1)C(=O)N[C@@H](Cc1ccccc1)C(=O)O (single isomer, unassigned; 16) | > 10000 |  | > 10000 | > 10000 |  | 401 |  |  |  | 
